{"data": "Measurements pooled from the literature", "cell line": "MCF7", "read-out": "cell growth or viability", "note": "Each line is one published result; the experiments were not run side by side."}
{"SMILES": "COc1cc(C(CC(C)=O)NCCc2ccc(O)c(O)c2)ccc1O (stereo not shown)", "test": "MTT", "endpoint": "TGI", "value": "46.2 µM"}
{"SMILES": "CCCCCCCC(=O)NCC(=O)OC", "test": "MTT", "conditions": "10 µM, 48 h", "endpoint": "inhibition", "value": "45%"}
{"SMILES": "CCCCCCCCCCCCNC(=S)NCCCC[C@H](NS(C)(=O)=O)C(=O)N[C@H](C)C(=O)N[C@@H](CCCNC(=N)N)C(=O)N1CCOCC1", "test": "MTT", "conditions": "72 h", "endpoint": "EC50", "value": "64.7 to 93.7 µM"}
{"SMILES": "CC/C(=C(\\c1ccccc1)c1ccc(OCCN(C)C)cc1)c1ccccc1", "test": "ATP luminescence", "conditions": "72 h", "endpoint": "EC90", "value": "32.2 µM"}
{"SMILES": "COc1ccc(-c2c(Cc3ccccc3)[nH]c(=NC(=O)c3ccccc3F)n2C)cc1", "endpoint": "EC50", "value": "1.4 µM"}
{"SMILES": "Cc1ccc2nc(-c3ccc([N+](=O)[O-])cc3)n(Cc3ccc(Cl)cc3)c2c1", "test": "MTT", "endpoint": "IC50", "value": "6.24 µM"}
{"SMILES": "COc1cccc2c1C(=O)c1c(O)c3c(c(O)c1C2=O)C[C@@](O)(C(=O)CO)C[C@@H]3O[C@H]1C[C@H](N)[C@H](O)[C@H](C)O1", "test": "MTT", "endpoint": "TGI", "value": "0.21 µM"}
{"SMILES": "COc1ccc(C(=O)/C=C/c2ccccc2Cl)cc1S(N)(=O)=O", "test": "SRB", "conditions": "10 µM", "endpoint": "inhibition", "value": "4%"}
{"SMILES": "CCOc1cc(-c2nc3ccc(C)cc3[nH]2)ccc1O", "test": "MTT", "conditions": "48 h", "endpoint": "IC50", "value": "54.9 µM"}
{"SMILES": "COc1cc(C(CC(=O)c2ccc([N+](=O)[O-])cc2)NCCc2ccc(O)c(O)c2)ccc1O (stereo not shown)", "test": "MTT", "endpoint": "TGI", "value": "0.29 µM"}
{"SMILES": "CSc1ccc(-c2nc3ccc(C)cc3n2Cc2ccccc2)cc1", "test": "MTT", "endpoint": "IC50", "value": "29 µM"}
{"SMILES": "C[C@]12CC[C@@H]3c4ccc(O)cc4CC[C@H]3[C@@H]1CC[C@@H]2O", "test": "ATP luminescence", "conditions": "72 h", "endpoint": "EC90", "value": "53.5 µM"}
{"SMILES": "Cc1ccc2nc(-c3ccc(Cl)cc3)n(Cc3ccccc3Cl)c2c1", "test": "MTT", "endpoint": "IC50", "value": "59.8 µM"}
{"SMILES": "COc1cccc2c1C(=O)c1c(O)c3c(c(O)c1C2=O)C[C@@](O)(C(=O)CO)C[C@@H]3O[C@H]1C[C@H](N)[C@H](O)[C@H](C)O1", "test": "MTT", "conditions": "48 h", "endpoint": "IC50", "value": "0.964 µg/mL"}
{"SMILES": "Cc1ccc2nc(-c3ccc([N+](=O)[O-])cc3)[nH]c2c1", "test": "MTT", "conditions": "48 h", "endpoint": "IC50", "value": "10.5 µM"}
{"SMILES": "COc1cc(C(CC(=O)c2ccc(C)cc2)NCCc2ccc(O)c(O)c2)ccc1O (stereo not shown)", "test": "MTT", "endpoint": "TGI", "value": "10.1 µM"}
{"SMILES": "COc1ccc(C(=O)/C=C/c2ccc3ccccc3c2)cc1S(N)(=O)=O", "test": "SRB", "conditions": "10 µM", "endpoint": "inhibition", "value": "175%"}
{"SMILES": "Cc1ccc2nc(-c3ccc4c(c3)OCO4)[nH]c2c1", "test": "MTT", "conditions": "48 h", "endpoint": "IC50", "value": "> 100 µM"}
{"SMILES": "COc1ccc(C(=O)/C=C/c2ccc3c(c2)OCCO3)cc1S(N)(=O)=O", "test": "SRB", "conditions": "10 µM", "endpoint": "inhibition", "value": "77%"}
{"SMILES": "Clc1ccc(-c2nc3ccccc3[nH]2)c(Cl)c1", "test": "MTT", "conditions": "48 h", "endpoint": "IC50", "value": "55.8 µM"}
{"SMILES": "COc1ccc(C(=O)/C=C/c2c(F)cccc2Cl)cc1S(N)(=O)=O", "test": "SRB", "conditions": "10 µM", "endpoint": "inhibition", "value": "105%"}
{"SMILES": "COc1cc(CNC(=O)C[C@H](C)CCC=C(C)C)ccc1OCc1cn(-c2ccc(Cl)cc2)nn1", "test": "SRB", "conditions": "10 µM", "endpoint": "inhibition", "value": "34%"}
{"SMILES": "COc1ccccc1/C=C/C(=O)c1ccc(OC)c(S(N)(=O)=O)c1", "test": "SRB", "conditions": "10 µM", "endpoint": "inhibition", "value": "92%"}
{"SMILES": "CCOCCOCCOCCNC(=S)NCCCC[C@H](NS(C)(=O)=O)C(=O)N[C@@H](C)C(=O)N[C@@H](CCCNC(=N)N)C(N)=O", "test": "MTT", "conditions": "72 h", "endpoint": "EC50", "value": "> 100 µM"}
{"SMILES": "COc1ccc(C(=O)/C=C/c2cccc(Cl)c2)cc1S(N)(=O)=O", "test": "SRB", "conditions": "10 µM", "endpoint": "inhibition", "value": "167%"}
{"SMILES": "C[C@@H](NC(=O)[C@H](CCCCNC(=O)C(F)(F)F)NS(C)(=O)=O)C(=O)N[C@@H](CCCNC(=N)N)C(N)=O", "test": "MTT", "conditions": "72 h", "endpoint": "EC50", "value": "47.6 to 62.8 µM"}
{"SMILES": "COc1ccc(C(=O)/C=C/c2cccc3ccccc23)cc1S(N)(=O)=O", "test": "SRB", "conditions": "10 µM", "endpoint": "inhibition", "value": "160%"}
{"SMILES": "Clc1ccc(-c2nc3ccccc3n2Cc2ccccc2)cc1", "test": "MTT", "endpoint": "IC50", "value": "40.2 µM"}
